The results in this text go back to ChEMBL document CHEMBL4007461, “Synthesis, Antiviral Potency, in Vitro ADMET, and X-ray Structure of Potent CD4 Mimics as Entry Inhibitors That Target the Phe43 Cavity of HIV-1 gp120” (J Med Chem, 2017).

pIC50: −log10 of the molar value. Activity calls are given as the source filed them. The rule behind the calls is not given here.

The subject of data set [1] is Human immunodeficiency virus 1. Briefly: Antiviral activity against HIV1 3B infected in human MT2 cells assessed as inhibition of p24 antigen production pretreated with virus for 30 mins followed by 4 days incubation with cells by sandwich ELISA based multicycle infection assay. Format: functional, cell-based. An outline of the steps: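 MT-2 cells were infected with HIV-1 IIIB at 100 TCID50 and preincubated 30 min with graded compound concentrations. Medium was replaced next day. Supernatants were collected 4 days post-infection, lysed with equal volume 5% Triton X-100, and p24 was measured by sandwich ELISA. IC50 came from percent inhibition of p24.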

The subject of data set [2] is Human immunodeficiency virus 1. Briefly: Antiviral activity against X4 tropic HIV1 HXB2 infected in human TZM-bl cells pretreated with virus for 30 mins followed by 3 days incubation with cells by luciferase reporter gene based single cycle infection assay. Format: functional, cell-based. An outline of the steps: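 TZM-bl cells (1 x 10^4/well) were cultured overnight at 37 °C. HXB2-Env pseudovirus was preincubated 30 min with graded compound concentrations, then added to the cells for 3 days. Cells were washed and lysed, and luciferase was read. IC50 came from percent inhibition.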
On the technique in general: In a reporter assay the amount or activity of a reporter protein is the signal.

The test system of data set [3] is MT2. Briefly: Cytotoxicity against human MT2 cells incubated for 4 days by XTT assay. The data set is classed as cell-based. To be noted: mt2, 96 h, 96 h. An outline of the steps: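 Run alongside the MT-2 multicycle infection assay. Compound at graded concentrations mixed with an equal volume of MT-2 cells (10^5 cells/ml). Medium replaced next day and culture continued four days.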

Data set [4] relates to TZM. Nature of the data set: Cytotoxicity against human TZM-bl cells incubated for 3 days by XTT assay. The data set is classed as cell-based. To be noted: tzm, 72 h. An outline of the steps: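 TZM-bl cells, 1 x 10^4/well, cultured overnight at 37 °C. Compounds added at graded concentrations for three days.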
(Tetrazolium assays rely on reduction of a dye to a coloured formazan, in cell work by metabolically active cells.)

The test system of data set [5] is Human immunodeficiency virus 1. Briefly: Antiviral activity against HIV1 HXB2 pseudovirus infected in human TZM-bl cells assessed as inhibition of viral entry treated 1 hr post infection measured after 48 hrs by luciferase reporter gene assay. Format: functional, cell-based. An outline of the steps: (§1)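 TZM-bl cells, 1 x 10^4/well, cultured overnight at 37 °C, then infected with HXB2 Env pseudovirus. Plates spun 30 min at 2090 g at 4 °C, then held 90 min at 37 °C. Unbound virus washed off with PBS and fresh medium added. Compounds given at 10-15 times their IC50 at set times after infection. Cells lysed at 48 h and luciferase read. Two independent experiments, each in triplicate.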

Data set [6] has as its system Human immunodeficiency virus 1. Briefly: Antiviral activity against HIV1 HXB2 pseudovirus infected in human TZM-bl cells assessed as inhibition of viral entry treated 2 to 4 hrs post infection measured after 48 hrs by luciferase reporter gene assay. Format: functional, cell-based. An outline of the steps: as §1
Data set [7] can be described thus: Inhibition of HIV1 HXB2 gp120-mediated cell to cell fusion using human MAGI-CCR5 cells as indicator cells and Env/Tat-expressing HL2/3 cells as effector cells preincubated with MAGI-CCR5 cells for 1 hr followed by HL2/3 cells addition by beta-galactosidase reporter gene assay. To be noted: Human immunodeficiency virus 1, HXB2.
The nature of data set [8]: Inhibition of HIV1 reverse transcriptase by colorimetric assay. Details: species or system Human immunodeficiency virus 1. An outline of the steps: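 HIV-1 reverse transcriptase activity measured with a commercial colorimetric reverse transcriptase kit, following the maker's instructions.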
The nature of data set [9]: Apparent permeability from basolateral to apical side in human Caco2 cells at 10 uM at pH 7.4 by LC-MS/MS analysis. Format: ADME, cell-based. The following applies: Caco-2, pH 7.4. An outline of the steps: (§2)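 Caco-2 cells, passage 40-60, seeded on Transwell inserts at 1 x 10^5 cells/cm2 and grown 20 days in DMEM. Monolayers equilibrated 40 min in HBSS. Donor: compound at 10 µM final, 1% DMSO, in HBSS pH 7.4 with lucifer yellow as integrity marker. Sampled at 120 min, A-B and B-A, in duplicate, by LC-MS/MS. Papp = (dQ/dt)/(C0 × A); efflux ratio = Papp(B-A)/Papp(A-B).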
(Caco-2 cells form a polarised layer with tight junctions and transporters.)

Data set [10] can be described thus: Apparent permeability from apical to basolateral side in human Caco2 cells at 10 uM at pH 7.4 by LC-MS/MS analysis. The data set is classed as ADME, cell-based. To be noted: Caco-2, pH 7.4. An outline of the steps: as §2
Data set [11] in a line: Aqueous solubility of the compound at 1 to 100 uM in PBS at pH 7.4 after 2 hrs by turbidimetric analysis. Format: physicochemical. An outline of the steps: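 DMSO stocks diluted 1:100 into phosphate-buffered saline pH 7.4, giving 1, 3, 10, 30 and 100 µM final in 1% DMSO. Seven replicate wells per concentration, incubated 2 h at 37 °C, absorbance read at 620 nm. Solubility taken as the concentration giving absorbance above the 1% DMSO vehicle.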

A short description of data set [12]: Inhibition of CYP1A in human liver microsomes using ethoxyresorufin as substrate after 5 mins in presence of NADPH by LC-MS/MS analysis.
Data set [13] has as its system Human immunodeficiency virus 1. Briefly: Antiviral activity against HIV1 HXB2 pseudovirus infected in human TZM-bl cells assessed as inhibition of viral entry treated 8 hrs post infection measured after 48 hrs by luciferase reporter gene assay. Format: functional, cell-based. An outline of the steps:
as §1

In general, pIC50 refers to the negative decadic logarithm of the IC50, by convention in mol/L. The CC50 is the concentration at which the toxic effect on the cells reaches its halfway point. Read a low CC50 as harm at low concentration. By Papp B→A is commonly meant how fast a substance crosses the layer from the basolateral side. By Papp A→B is commonly meant how fast a substance crosses the layer from the apical side. What is called solubility (kinetic) is the concentration staying in solution when a stock, usually in DMSO, is diluted into the medium.

In the case of `CNCCC(NC(=O)c1ccc(-c2ccc(F)c(Cl)c2)[nH]1)c1nc(C)c(CO)s1` (stereo in doubt; 65B), the negative logarithm of the IC50 (pIC50) is 5.24 in [1] and 5.34 in data set [2]. Also, the figures for the CC50 in [3] and in data set [4] were 24.2 µM and 22.3 µM, respectively.
Taken in the same sequence, the figures for `Cc1cc(-c2ccc(C(=O)NC(CCN(C)C)c3nc(C)c(CO)s3)[nH]2)ccc1F` (stereo in doubt; 69B) were 5.54, 5.32, 23.5 µM and 23.5 µM.
In the case of `CNCC(NC(=O)c1ccc(-c2ccc(C)c(F)c2)[nH]1)c1nc(C)c(CO)s1` (stereo in doubt; 43B), the negative-log IC50 (pIC50) in data set [1] was 6.02; in data set [2] it was 5.80. Besides, the CC50 amounted to 30.6 µM in [3] and 34.2 µM in data set [4].
Taken in the same sequence, the figures for `CNCCC(NC(=O)c1ccc(-c2ccc(F)c(C)c2)[nH]1)c1nc(C)c(CO)s1` (stereo in doubt; 66B) were 5.30, 5.31, 25.3 µM and 36.4 µM.
Taken in the same sequence, the figures for `Cc1nc(C(CCN(C)C)NC(=O)c2ccc(-c3ccc(F)c(Cl)c3)[nH]2)sc1CO` (stereo in doubt; 68B) were 5.36, 5.74, 22 µM and 22 µM.
Take `Cc1cc(C(=O)NC(CN)c2nc(C)c(CO)s2)[nH]c1-c1ccc(Cl)cc1` (stereo in doubt; 28B): the pIC50 in data set [1] is 5.21. Further, the 50% cytotoxic concentration (CC50) in data set [3] stood at 4.1 µM; in data set [4] it was 5.2 µM.
`CNCC(NC(=O)c1ccc(-c2cc(F)c(Cl)c(F)c2)[nH]1)c1ncc(CO)s1` (stereo in doubt; 88B): the negative-log IC50 (pIC50) in [2] is 6.38. The half-maximal cytotoxic concentration (CC50) in data set [3] came out at 11.9 µM; in data set [4], 13.9 µM.
With `c1cc(CN2CCCNCCNCCCNCC2)ccc1CN1CCCNCCNCCCNCC1`, in data set [5], the inhibition result is “Active”. Besides, in data set [6], the inhibition result is “inactive”.
For `NCC(NC(=O)c1ccc(-c2cc(F)c(Cl)c(F)c2)[nH]1)c1ncc(CO)s1` (stereo in doubt; 84B), the pIC50 in data set [1] is 6.01. Further, the CC50 in data set [3] came to 17.4 µM; in [4] it was 20.6 µM.
On to `Cc1cc(-c2ccc(Cl)cc2)[nH]c1C(=O)NC(CN)c1nc(C)c(CO)s1` (stereo in doubt; 27B), for which the pIC50 was 5.39 in [1] and 5.66 in [2]. The CC50 worked out at 24.9 µM in data set [3] and 27.2 µM in data set [4].
`COc1cc(C(=O)NC(CN)c2nc(C)c(CO)s2)[nH]c1-c1ccc(Cl)cc1` (stereo in doubt; 29B): the pIC50 in [2] is 4.77. Moreover, the figures for the CC50 in data set [3] and in data set [4] were 15.7 µM and 16.4 µM, respectively.
Turning to `CC1(C)CC(NC(=O)C(=O)Nc2ccc(Cl)cc2)CC(C)(C)N1`, the pIC50 in data set [7] was 5.54; in data set [8], < 3.52.
`NCC(NC(=O)c1ccc(-c2ccc(Cl)cc2)[nH]1)c1ncc(CO)s1` (stereo in doubt; 81B): the pIC50 in data set [1] is 5.74; in [2], 6.12. Further, the values for the 50% cytotoxic concentration (CC50) in data set [3] and in [4] were 34.5 µM and 37.1 µM, respectively.
Consider `COc1ccnc2[nH]cc(C(=O)C(=O)N3CCN(C(=O)c4ccccc4)C[C@H]3C)c12`, for which, in data set [5], the inhibition result is “Active”. Further, the inhibition result in data set [6] was “inactive”.
For `CNCC(NC(=O)c1ccc(-c2ccc(Cl)c(F)c2)[nH]1)c1nc(C)c(CO)s1` (stereo in doubt; 42B), the negative logarithm of the IC50 (pIC50) in data set [1] was 5.70. For the same molecule, the values for the cytotoxic concentration (CC50) in [3] and in data set [4] were 18.1 µM and 21.3 µM, respectively.
Regarding `COc1cnc(-n2cnc(C)n2)c2[nH]cc(C(=O)C(=O)N3CCN(C(=O)c4ccccc4)CC3)c12`, the Papp B→A at 10 µM in [9] stood at 37.4 ×10⁻⁶ cm/s. In addition, the apparent permeability from apical to basolateral (Papp A→B) at 10 µM in data set [10] came out at 7.62 ×10⁻⁶ cm/s. For the same molecule, the solubility (kinetic) at 2 h in data set [11] was > 100 µM. Moreover, the pIC50 in [12] is < 4.60.
As to `Cc1cc(-c2ccc(C(=O)NC(CCN)c3nc(C)c(CO)s3)[nH]2)ccc1F` (stereo in doubt; 63B), the pIC50 in [1] is 5.52; in data set [2] it was 5.11. The results for the 50% cytotoxic concentration (CC50) in data set [3] and in data set [4] were 34.7 µM and 38.2 µM, respectively.
Taken in the same sequence, the figures for `NCC(NC(=O)c1ccc(-c2ccc(Cl)c(F)c2)[nH]1)c1ncc(CO)s1` (stereo in doubt; 82B) were 5.92, 6.24, 36 µM and 33 µM.
Taken in the same sequence, the figures for `Cc1nc(C(CCN)NC(=O)c2ccc(-c3ccc(F)c(Cl)c3)[nH]2)sc1CO` (stereo in doubt; 62B) were 5.03, 5.10, 24.9 µM and 24.5 µM.
With `Cc1nc(C(CN)NC(=O)c2ccc(-c3ccc(Cl)cc3)n2C)sc1CO` (stereo in doubt; 26B), the pIC50 in data set [2] was 4.59. In addition, the cytotoxic concentration (CC50) turned out to be 32.1 µM in data set [3] and 35.8 µM in [4].
Regarding `Cc1cc(C(=O)NC(CN)c2nc(C)c(CO)s2)[nH]c1-c1ccc(Cl)cc1` (stereo in doubt; 28A), the pIC50 was 5.28 in data set [1] (Human immunodeficiency virus 1, 3B, MT2) and 5.44 in data set [2] (Human immunodeficiency virus 1, HXB2, TZM-bl). The results for the CC50 in data set [3] and in [4] were 18 µM and 22.2 µM, respectively.
Take `CNCC(NC(=O)c1ccc(-c2ccc(C)c(F)c2)[nH]1)c1ncc(CO)s1` (stereo in doubt; 87B): the pIC50 in [1] and in data set [2] was 6.00 throughout. The CC50 in data set [3] is 28.3 µM; in data set [4] it was 27.4 µM.
Take `Cc1nc(C(CN)NC(=O)c2ccc(-c3ccc(F)c(F)c3)[nH]2)sc1CO` (stereo in doubt; 25B): the negative logarithm of the IC50 (pIC50) in data set [1] is 5.32. Moreover, the results for the CC50 in [3] and in [4] were 64.6 µM and 58.6 µM, respectively.
`CNCC(NC(=O)c1ccc(-c2ccc(Cl)c(F)c2)[nH]1)c1ncc(CO)s1` (stereo in doubt; 86B): the pIC50 in [1] is 5.40; in data set [2], 6.02. Also, the CC50 in data set [3] amounted to 18.3 µM; in data set [4], 17.3 µM.
For `Cc1nnc(C(=O)NC(C)(C)c2nc(C(=O)NCc3ccc(F)cc3)c(O)c(=O)n2C)o1`, the inhibition result in data set [13] is “inactive”.
For `CNCC(NC(=O)c1ccc(-c2ccc(Cl)cc2)[nH]1)c1nc(C)c(CO)s1` (stereo in doubt; 41B), the pIC50 in data set [1] is 5.51. Besides, the cytotoxic concentration (CC50) in data set [3] was found to be 26.4 µM; in [4] it was 31.7 µM.
